PMC8114561 (Small (Weinheim an der Bergstrasse, Germany), 2019)
pIC50: −log10 of the molar value. “And” between values parts separate entries of the source, which are not always exact repeats. Equal values may be shown once.

Key:
[1] = tested on: C26 tumors; experiment: Tumor regression, syngeneic C26 colon carcinoma; type: in vivo, BALB/c mice; conditions: single i.v. dose
[2] = tested on: MIA PaCa-2 tumors; experiment: Tumor regression, MIA PaCa-2 pancreatic xenograft; type: in vivo, nude BALB/c mice; conditions: 20 mg Dox equiv. kg^−1 BW
[3] = cited from earlier work
[4] = tested on: advanced soft tissue sarcomas; conditions: cited from earlier work
[5] = tested on: STS; conditions: ref NCT01514188; cited from earlier work
[6] = Intravenous pharmacokinetics in healthy BALB/c mice
[7] = tested on: C26 murine colon carcinoma cells; experiment: In vitro cytotoxicity; type: cell-based
[8] = tested on: MIA PaCa-2 cells; experiment: In vitro cytotoxicity; type: cell-based, human; conditions: 72 h incubation, MTS, Dox equiv. concentration, n = 3 (Figure 2F)
Method in brief: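 MIA PaCa-2 cells grown in DMEM with 10% FBS and 2.5% horse serum, seeded at 5000 cells/well and left overnight. Exposed for 72 h, in triplicate, to 3-fold serial dilutions in medium, with cell-free wells for background correction. MTS added for 3 h at 37 °C, then A490 read. Viability relative to buffer-treated cells; IC50 as Dox equiv. by logistic nonlinear regression.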

[9] = mouse, iv

## COc1cccc2c1C(=O)c1c(O)c3c(c(O)c1C2=O)C[C@@](O)(/C(CO)=N/NC(=O)CCCCCN1C(=O)C=CC1=O)C[C@@H]3O[C@H]1C[C@H](N)[C@H](O)[C@H](C)O1 [AlDox, Aldoxorubicin]
[1]; 20 mg Dox equiv. kg^−1 BW
  Mice that did not survive over the 100-day course of study: 89%
[1]; without recurrence of the primary tumor in any mice, 100 days
  Tumor response at 20 mg Dox equiv. kg^−1 BW: complete eradication of C26 tumors
[2]
  Tumor recurrence in tumor-eradicated mice by day 50: tumors recurred in all of the tumor-eradicated mice
[2]; single i.v. dose
  Mice with complete tumor disappearance by day 15: 50%
[3]; aqueous solutions
  Concentration at which an acidic pH is required for solubility: ≥ 0.5 mg Dox equiv. mL^−1
[3]; requires an acidic pH for solubility in aqueous solutions
  Solubility at physiological pH: poor solubility
[4]
  Cardiotoxicity: minimal cardiotoxicity
  Progression-free survival compared to the standard of care regimen: superior progression-free survival
[5]
  Cardiotoxicity in the AlDox arm: no evidence of cardiotoxicity
  Overall survival, AlDox versus free Dox arms: not considerably different
  PFS in the AlDox arm: superior PFS
[6]; i.v. 5 mg Dox equiv. per kg BW, 15 min
  Plasma concentration 15 min after i.v. injection, fold lower than ABD–Dox: approximately 2 fold
[6]; i.v. 5 mg Dox equiv. per kg BW, plasma, two-compartment model, mean ± SD
  Area under curve: 801.2 ± 23.7 × 10^−6 M h

## COc1cccc2c1C(=O)c1c(O)c3c(c(O)c1C2=O)C[C@@](O)(C(=O)CO)C[C@@H]3O[C@H]1C[C@H](N)[C@H](O)[C@H](C)O1 [free Dox, doxorubicin]
[7]; 72 h, in the absence of MSA and ABD, n = 3 (Figure 2H)
  pIC50: 6.64
[7]; 72 h, in the presence of ABD (0.5 × 10^−3 M in medium), n = 3 (Figure 2H)
  pIC50: 6.80
[7]; 72 h, in the presence of MSA (equimolar), n = 3 (Figure 2H)
  pIC50: 6.66
[7]; 72 h incubation, MTS, Dox equiv. concentration, n = 3 (Figure 2F)
  pIC50: 6.29 and 6.30
[7]; C26 cells, 72 h
  Change of cytotoxicity in the presence of either MSA or ABD: No difference was observed
[8]
  pIC50: 7.40
[9]
  In vivo elimination half-life: on the order of minutes
[6]; i.v. 5 mg per kg BW, 15 min
  Concentration in blood 15 min after i.v. injection, of the initial concentration: less than 2%
